Where “and” joins values, the source holds several entries; their conditions need not be identical. Equal values may be shown once.
Legend:
[1] = species on record: Rattus norvegicus; test: Tissue biodistribution into estrogen-primed immature female rat muscle at 1 hr blocked time interval; assay type: ADME, organism-based; conditions: in vivo
Summary of the method: (§1)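 Immature female Sprague-Dawley rats (25 days old, ≈50 g, five per time point) primed with estradiol, 5 μg sc daily for 2 days in 50% ethanol/sunflower seed oil, used 24 h after the last injection. The 18F-labeled ligand was given iv by tail vein in 10% ethanol/saline. Decapitated at 1 or 3 h; blood and organs weighed and gamma-counted. Reported as %ID/g ± SD, n = 5.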

[2] = species on record: Rattus norvegicus; test: Tissue biodistribution into estrogen-primed immature female rat muscle at 1 hr low time interval; assay type: ADME, organism-based; conditions: in vivo; summary of the method: as §1
[3] = species on record: Rattus norvegicus; test: Tissue biodistribution into estrogen-primed immature female rat muscle at 1 hr time interval; assay type: ADME, organism-based; conditions: in vivo; summary of the method: as §1
[4] = species on record: Rattus norvegicus; test: Tissue biodistribution into estrogen-primed immature female rat kidney at 1 hr blocked time interval; assay type: ADME, organism-based; conditions: in vivo; summary of the method: as §1
[5] = species on record: Rattus norvegicus; test: Tissue biodistribution into estrogen-primed immature female rat kidney at 1 hr low time interval; assay type: ADME, organism-based; conditions: in vivo; summary of the method: as §1
[6] = species on record: Rattus norvegicus; test: Tissue biodistribution into estrogen-primed immature female rat kidney at 1 hr time interval; assay type: ADME, organism-based; conditions: in vivo; summary of the method: as §1
[7] = species on record: Rattus norvegicus; test: Tissue biodistribution into estrogen-primed immature female rat kidney at 3 hr time interval; assay type: ADME, organism-based; conditions: in vivo; summary of the method: as §1
[8] = species on record: Rattus norvegicus; test: Tissue biodistribution into estrogen-primed immature female rat liver at 1 hr blocked time interval; assay type: ADME, organism-based; conditions: in vivo; summary of the method: as §1
[9] = species on record: Rattus norvegicus; test: Tissue biodistribution into estrogen-primed immature female rat liver at 1 hr low time interval; assay type: ADME, organism-based; conditions: in vivo; summary of the method: as §1
[10] = species on record: Rattus norvegicus; test: Tissue biodistribution into estrogen-primed immature female rat liver at 1 hr time interval; assay type: ADME, organism-based; conditions: in vivo; summary of the method: as §1
[11] = species on record: Rattus norvegicus; test: Tissue biodistribution into estrogen-primed immature female rat liver at 3 hr time interval; assay type: ADME, organism-based; conditions: in vivo; summary of the method: as §1
[12] = species on record: Rattus norvegicus; test: Tissue biodistribution into estrogen-primed immature female rat lung at 1 hr blocked time interval; assay type: ADME, organism-based; conditions: in vivo; summary of the method: as §1
[13] = species on record: Rattus norvegicus; test: Tissue biodistribution into estrogen-primed immature female rat lung at 1 hr low time interval; assay type: ADME, organism-based; conditions: in vivo; summary of the method: as §1
[14] = species on record: Rattus norvegicus; test: Tissue biodistribution into estrogen-primed immature female rat lung at 1 hr time interval; assay type: ADME, organism-based; conditions: in vivo; summary of the method: as §1
[15] = species on record: Rattus norvegicus; test: Tissue biodistribution into estrogen-primed immature female rat muscle at 3 hr time interval; assay type: ADME, organism-based; conditions: in vivo; summary of the method: as §1
[16] = species on record: Rattus norvegicus; test: Tissue biodistribution into estrogen-primed immature female rat ovaries at 1 hr blocked time interval; assay type: ADME, organism-based; conditions: in vivo; summary of the method: as §1
[17] = species on record: Rattus norvegicus; test: Tissue biodistribution into estrogen-primed immature female rat ovaries at 1 hr low time interval; assay type: ADME, organism-based, Female gonad; conditions: in vivo; summary of the method: as §1
[18] = species on record: Rattus norvegicus; test: Tissue biodistribution into estrogen-primed immature female rat ovaries at 1 hr time interval; assay type: ADME, organism-based, Female gonad; conditions: in vivo; summary of the method: as §1
[19] = species on record: Rattus norvegicus; test: Tissue biodistribution into estrogen-primed immature female rat ovaries at 3 hr time interval; assay type: ADME, organism-based, Female gonad; conditions: in vivo; summary of the method: as §1
[20] = species on record: Rattus norvegicus; test: Tissue biodistribution into estrogen-primed immature female rat uterus at 1 hr blocked time interval; assay type: ADME, organism-based; conditions: in vivo; summary of the method: as §1
[21] = species on record: Rattus norvegicus; test: Tissue biodistribution into estrogen-primed immature female rat uterus at 1 hr low time interval; assay type: ADME, organism-based; conditions: in vivo; summary of the method: as §1
[22] = species on record: Rattus norvegicus; test: Tissue biodistribution into estrogen-primed immature female rat uterus at 1 hr time interval; assay type: ADME, organism-based; conditions: in vivo; summary of the method: as §1
[23] = species on record: Rattus norvegicus; test: Tissue biodistribution into estrogen-primed immature female rat uterus at 3 hr time interval; assay type: ADME, organism-based; conditions: in vivo; summary of the method: as §1
[24] = species on record: Rattus norvegicus; test: Tissue biodistribution into estrogen-primed immature female rat uterus/blood at 1 hr blocked time interval; assay type: ADME, organism-based; conditions: in vivo; summary of the method: as §1
[25] = species on record: Rattus norvegicus; test: Tissue biodistribution into estrogen-primed immature female rat uterus/blood at 1 hr low time interval; assay type: ADME, organism-based; conditions: in vivo; summary of the method: as §1
[26] = species on record: Rattus norvegicus; test: Tissue biodistribution into estrogen-primed immature female rat uterus/blood at 1 hr time interval; assay type: ADME, organism-based; conditions: in vivo; summary of the method: as §1
[27] = species on record: Rattus norvegicus; test: Tissue biodistribution into estrogen-primed immature female rat uterus/blood at 3 hr time interval; assay type: ADME, organism-based; conditions: in vivo; summary of the method: as §1
[28] = species on record: Rattus norvegicus; test: Tissue biodistribution into estrogen-primed immature female rat fat at 1 hr low time interval; assay type: ADME, organism-based, Adipose tissue; conditions: in vivo; summary of the method: as §1
[29] = species on record: Rattus norvegicus; test: Tissue biodistribution into estrogen-primed immature female rat fat at 1 hr time interval; assay type: ADME, organism-based, Adipose tissue; conditions: in vivo; summary of the method: as §1
[30] = species on record: Rattus norvegicus; test: Tissue biodistribution into estrogen-primed immature female rat fat at 3 hr time interval; assay type: ADME, organism-based, Adipose tissue; conditions: in vivo; summary of the method: as §1
[31] = species on record: Rattus norvegicus; test: Tissue biodistribution into estrogen-primed immature female rat uterus/muscle at 1 hr low time interval; assay type: ADME, organism-based; conditions: in vivo; summary of the method: as §1
[32] = species on record: Rattus norvegicus; test: Tissue biodistribution into estrogen-primed immature female rat uterus/muscle at 1 hr time interval; assay type: ADME, organism-based; conditions: in vivo
[33] = species on record: Rattus norvegicus; test: Tissue biodistribution into estrogen-primed immature female rat uterus/muscle at 3 hr time interval; assay type: ADME, organism-based; conditions: in vivo
[34] = species on record: Rattus norvegicus; test: Tissue biodistribution into estrogen-primed immature female rat blood at 1 hr blocked time interval; assay type: ADME, organism-based; conditions: in vivo; summary of the method: as §1
[35] = species on record: Rattus norvegicus; test: Tissue biodistribution into estrogen-primed immature female rat blood at 1 hr low time interval; assay type: ADME, organism-based; conditions: in vivo; summary of the method: as §1
[36] = species on record: Rattus norvegicus; test: Tissue biodistribution into estrogen-primed immature female rat blood at 1 hr time interval; assay type: ADME, organism-based; conditions: in vivo; summary of the method: as §1
[37] = species on record: Rattus norvegicus; test: Tissue biodistribution into estrogen-primed immature female rat blood at 3 hr time interval; assay type: ADME, organism-based; conditions: in vivo; summary of the method: as §1
[38] = species on record: Rattus norvegicus; test: Tissue biodistribution into estrogen-primed immature female rat bone at 1 hr blocked time interval; assay type: ADME, organism-based, Bone element; conditions: in vivo; summary of the method: as §1
[39] = species on record: Rattus norvegicus; test: Tissue biodistribution into estrogen-primed immature female rat bone at 1 hr time interval; assay type: ADME, organism-based, Bone element; conditions: in vivo; summary of the method: as §1
[40] = species on record: Rattus norvegicus; test: Tissue biodistribution into estrogen-primed immature female rat bone at 3 hr time interval; assay type: ADME, organism-based, Bone element; conditions: in vivo; summary of the method: as §1
[41] = species on record: Rattus norvegicus; test: Tissue biodistribution into estrogen-primed immature female rat brain at 1 hr blocked time interval; assay type: ADME, organism-based; conditions: in vivo; summary of the method: as §1
[42] = species on record: Rattus norvegicus; test: Tissue biodistribution into estrogen-primed immature female rat brain at 1 hr low time interval; assay type: ADME, organism-based; conditions: in vivo; summary of the method: as §1
[43] = species on record: Rattus norvegicus; test: Tissue biodistribution into estrogen-primed immature female rat brain at 1 hr time interval; assay type: ADME, organism-based; conditions: in vivo; summary of the method: as §1
[44] = species on record: Rattus norvegicus; test: Tissue biodistribution into estrogen-primed immature female rat brain at 3 hr time interval; assay type: ADME, organism-based; conditions: in vivo; summary of the method: as §1
[45] = species on record: Rattus norvegicus; test: Tissue biodistribution into estrogen-primed immature female rat fat at 1 hr blocked time interval; assay type: ADME, organism-based, Adipose tissue; conditions: in vivo; summary of the method: as §1
[46] = Partition coefficient (logP); assay type: physicochemical; conditions: octanol/water
Summary of the method: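 log P(o/w) (octanol/water) estimated by a reversed-phase HPLC method.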

[47] = target: T1, Progesterone receptor (Homo sapiens) (UniProt P06401); test: Nonspecific binding affinity against progesterone receptor was estimated relative to compound R5020
T1 sequence (whole entry): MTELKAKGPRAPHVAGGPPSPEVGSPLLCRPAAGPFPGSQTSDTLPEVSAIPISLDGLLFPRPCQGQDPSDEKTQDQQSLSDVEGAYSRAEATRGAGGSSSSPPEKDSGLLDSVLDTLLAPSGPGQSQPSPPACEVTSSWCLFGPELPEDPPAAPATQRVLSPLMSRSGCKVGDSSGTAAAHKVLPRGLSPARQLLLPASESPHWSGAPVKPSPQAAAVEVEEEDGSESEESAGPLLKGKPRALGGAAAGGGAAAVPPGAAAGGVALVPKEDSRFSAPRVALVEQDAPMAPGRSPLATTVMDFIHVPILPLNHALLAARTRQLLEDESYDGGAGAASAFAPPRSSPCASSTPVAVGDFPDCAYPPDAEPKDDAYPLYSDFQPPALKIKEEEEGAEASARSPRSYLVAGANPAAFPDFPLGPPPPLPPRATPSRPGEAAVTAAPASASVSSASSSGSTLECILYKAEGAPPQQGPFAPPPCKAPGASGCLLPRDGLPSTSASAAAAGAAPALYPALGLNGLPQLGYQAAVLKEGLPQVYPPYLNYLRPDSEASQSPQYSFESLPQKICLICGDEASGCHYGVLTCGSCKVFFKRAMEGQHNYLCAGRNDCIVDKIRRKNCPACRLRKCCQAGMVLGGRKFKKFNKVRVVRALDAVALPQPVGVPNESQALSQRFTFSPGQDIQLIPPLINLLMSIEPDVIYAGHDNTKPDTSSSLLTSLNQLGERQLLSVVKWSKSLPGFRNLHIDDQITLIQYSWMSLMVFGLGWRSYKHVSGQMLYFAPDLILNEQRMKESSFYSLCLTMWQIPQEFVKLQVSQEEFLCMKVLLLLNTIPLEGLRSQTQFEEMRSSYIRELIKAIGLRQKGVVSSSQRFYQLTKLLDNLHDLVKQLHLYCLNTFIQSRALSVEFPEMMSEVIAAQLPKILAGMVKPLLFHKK

[48] = species on record: Rattus norvegicus; test: Tissue biodistribution into estrogen-primed immature female rat lung at 3 hr time interval; assay type: ADME, organism-based; conditions: in vivo; summary of the method: as §1
[49] = species on record: Rattus norvegicus; test: Tissue biodistribution into estrogen-primed immature female rat bone at 1 hr low time interval; assay type: ADME, organism-based, Bone element; conditions: in vivo; summary of the method: as §1
[50] = species on record: Rattus norvegicus; test: Tissue biodistribution into estrogen-primed immature female rat uterus/muscle at 1 hr blocked time interval; assay type: ADME, organism-based; conditions: in vivo; summary of the method: as §1

Injected dose/g [1]: 0.71%
Injected dose/g [2]: 0.41%
Injected dose/g [3]: 0.59%
Injected dose/g [4]: 1.72%
Injected dose/g [5]: 1.14%
Injected dose/g [6]: 1.66%
Injected dose/g [7]: 0.73%
Injected dose/g [8]: 2.49%
Injected dose/g [9]: 1.81%
Injected dose/g [10]: 2.4%
Injected dose/g [11]: 1.65%
Injected dose/g [12]: 1.16%
Injected dose/g [13]: 1.51%
Injected dose/g [14]: 2.38%
Injected dose/g [15]: 0.26%
Injected dose/g [16]: 1.65%
Injected dose/g [17]: 2.13%
Injected dose/g [18]: 2.76%
Injected dose/g [19]: 2.62%
Injected dose/g [20]: 1.68%
Injected dose/g [21]: 5.18%
Injected dose/g [22]: 6.8%
Injected dose/g [23]: 7.83%
uterus/blood ratio [24]: 3.68
Injected dose/g [25]: 14.95%
Uterus to blood concentration ratio [26]: 18.18%
uterus/blood ratio [27]: 48
Injected dose/g [28]: 2.15%
Injected dose/g [29]: 2.16%
Injected dose/g [30]: 2.36%
Injected dose/g [31]: 12.85%
Uterus to muscle uptake ratio [32]: 11.63%
ratio [33]: 32.2
Injected dose/g [34]: 0.46%
Injected dose/g [35]: 0.35%
Injected dose/g [36]: 0.38%
Injected dose/g [37]: 0.19%
Injected dose/g [38]: 1.29%
Injected dose/g [39]: 1.11%
Injected dose/g [40]: 1.3%
Injected dose/g [41]: 0.49%
Injected dose/g [42]: 0.4%
Injected dose/g [43]: 0.57%
Injected dose/g [44]: 0.18%
Injected dose/g [45]: 2.4%
logP [46]: 4.11
logP ([46]; read-out: logP): 3.87
NSB [47]: 0.83 and 1.06
Injected dose/g [48]: 0.31%
Injected dose/g [49]: 0.99%
uterus/muscle ratio [50]: 2.34
SMILES: C[C@]12CCC3C(CCC4=CC(=O)CC[C@@H]43)C1C[C@H]1OC(c3ccco3)O[C@]12C(=O)CF (stereo partly specified)

From ChEMBL document CHEMBL1128440 (J Med Chem, 1995)
